PubChem BioAssay
Records with an inconclusive call do not appear.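 The calls were made as follows, unless noted: active = viability increase at or above a cutoff of the median across tested compounds plus 3 SD (cut at about 8.5% in these data, passing the limit was not always enough); inconclusive = some gains above the cutoff, reason not given; inactive = the rest.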

How the values were obtained:
[1] = OD615 S. cerevisiae growth inhibition, permissive medium, pilot counter-assay, permissive growth control for S. cerevisiae lifespan shortening project (AID 705;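 active = growth inhibition above 25% in both replicates, a cutoff set 3 SD above the mean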); settings: OD615, 24 h, at 10 µM, hits give high values
In short: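 System: Engineered DeaD yeast | Buffer or medium: SC raffinose/galactose permissive medium | Incubation: Cells pre-grown 4 h, then 24 h compound exposure, 30 °C humidified | Measured by: Absorbance (optical density) at 615 nm | Read-out: Reduction in yeast growth (OD615)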

[2] = Restrictive medium S. cerevisiae growth inhibition, OD615, pilot screen of yeast lifespan reduction project, restrictive growth control (AID 706;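 active = growth inhibition above a set limit, 3 SD over mean compound inhibition, in both replicates, cut at about 43% in these data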;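 also: modified DeaD lifespan yeast strain shifted to restrictive glucose medium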); settings: OD615, 48 h, at 10 µM, hits give high values
In short: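 Material: modified S. cerevisiae; Medium: glucose-based CSMM-D restrictive medium; Compound dosing: one concentration, 10 µM final, 0.25% DMSO; Incubation: 48 h compound exposure at 30 °C; Measured by: OD615.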

[3] = viability gain of MRP-1-high H69AR cells under doxorubicin, pilot screen, MRP-1 activator project, CellTiter-Glo, duplicate (AID 807); settings: H69AR viability with doxorubicin, CellTiter-Glo luminescence; at 10 µM; hits give high values;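 also: compound pretreatment 18-22 h then 72 h combined with doxorubicin; 0% = doxorubicin alone and 100% = vehicle without doxorubicin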
[4] = growth suppression of beta-catenin knockout HCT116, pilot screen, human colon tumor cells (AID 823;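 active = cell viability at or below a set limit in both duplicate runs, the limit being the all-compound median minus 4 SD, cut at about 23% in these data, passing the limit was not always enough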;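 also: 0% = wells killed by 20 µM Hyamine and 100% = untreated DMSO cell wells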); settings: CellTiter-Glo, 60 h, at 10 µM, hits give low values
[5] = growth suppression of PTEN-deleted HCT116, pilot screen, cell-based, HCT116 clonal line, CellTiter-Glo (AID 824;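 active = viability at or below 27.92% in each of two runs, the all-compound median minus 4 SD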;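 also: 0% = 20 µM Hyamine control and 100% = vehicle cell control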); settings: 60 h, at 10 µM, hits give low values
[6] = inhibitors of the yeast RAM network, pilot screen, dse1pr::URA3 reporter, 5-FOA selection (AID 869;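 active = inhibition over a set limit, the all-compound mean plus 3 SD, in both replicate runs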;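 also: 0% = DMSO wells with no growth and 100% = 10 µM 1-NA-PP1 with full growth; RAM network block rescues cells from 5-FOA so hits raise OD615 growth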); settings: S. cerevisiae dse1pr::URA3 5-FOA growth, OD615, 2 d, at 10 µM, hits give high values
[7] = RAM signaling pathway blockade in yeast – S. cerevisiae, Pdr1DBD-CYC8 efflux-inhibited sensitized strain, primary screen (AID 1298;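 active = RAM network inhibition above 8.4% in each of two replicates, 3 SD over the compound average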;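 also: 0% = DMSO untreated cells without growth and 100% = 10 µM 1-NA-PP1 full growth; higher means more yeast growth rescued from 5-FOA killing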); settings: S. cerevisiae cbk1-as DSE1-URA3 strain, 5-FOA growth OD615, 2 d; at 50 µM; hits give high values

COC(=O)c1ccc(CN2CCN(Cc3ccccc3)CC2)cc1
inactive: growth inhibition [1] -18.9% | growth inhibition [2] -15.9% | viability increase [3] -1.15% | viability [4] 94.5% | viability [5] 90.8% | inhibition [6] 1.31% | RAM network inhibition [7] 1.37%

Nc1ccc(S(=O)(=O)N2CC3CC(C2)c2cccc(=O)n2C3)cc1 (centres undefined)
inactive: growth inhibition [1] 1.94% | growth inhibition [2] 1.35% | viability increase [3] 0.35% | viability [4] 101% | viability [5] 100% | inhibition [6] 0.13% | RAM network inhibition [7] 0.37%

O=C(CN1CC(c2ccccc2)CC1=O)NCc1ccc(F)cc1 (centres undefined)
inactive: growth inhibition [1] -10.3% | growth inhibition [2] 12.3% | viability increase [3] 0.06% | viability [4] 103% | viability [5] 103% | inhibition [6] 2.63% | RAM network inhibition [7] -0.21%

CC(CO)(CO)N=Cc1c(O)n(-c2cccc3ccccc23)c(=O)[nH]c1=O
inactive: growth inhibition [1] -9.27% | growth inhibition [2] -18.2% | viability increase [3] -1.01% | viability [4] 95.8% | viability [5] 99% | inhibition [6] 0.52% | RAM network inhibition [7] 4.06%

CN1C(=O)C(Cc2cccs2)C(=O)N(C)C1=O
inactive: growth inhibition [1] -5.75% | growth inhibition [2] -4.64% | viability increase [3] 0% | viability [4] 100% | viability [5] 98.9% | inhibition [6] 0.795% | RAM network inhibition [7] 4.94%

O=C(Cc1ccccc1)Oc1cccc(N2C(=O)CCC2=O)c1
inactive: growth inhibition [1] -15.7% | growth inhibition [2] -12.2% | viability increase [3] -0.69% | viability [4] 101% | viability [5] 94.8% | inhibition [6] 1.23% | RAM network inhibition [7] 3.42%

CC1(C)C(c2ccccc2)=NC(c2cccnc2)=[N+]1[O-]
inactive: growth inhibition [1] -4.62% | growth inhibition [2] -3.12% | viability increase [3] 1.13% | viability [4] 98.7% | viability [5] 89.4% | inhibition [6] -0.02% | RAM network inhibition [7] -0.36%

Cc1ccc(-n2nc(C)c3c2NC(=O)CSC3c2ccc3c(c2)OCO3)cc1 (centres undefined)
inactive: growth inhibition [1] -3.05% | growth inhibition [2] 2.3% | viability increase [3] 0.35% | viability [4] 89.9% | viability [5] 96.3% | inhibition [6] 0.385% | RAM network inhibition [7] 1.16%

CC1=CC(=C2C(=O)NC(=O)NC2=O)C=C(C(F)(F)F)N1C(C)C
inactive: growth inhibition [1] -13.5% | growth inhibition [2] -9.69% | viability increase [3] -1.79% | viability [4] 92.5% | viability [5] 91.3% | inhibition [6] 2.69% | RAM network inhibition [7] 0.05%

CCOC(=O)N(CC)c1ccc(C(O)(C(=O)OCC)C(F)(F)F)cc1 (centres undefined)
inactive: growth inhibition [1] -2.74% | growth inhibition [2] -2.65% | viability increase [3] -0.35% | viability [4] 92.5% | viability [5] 95.3% | inhibition [6] 0.745% | RAM network inhibition [7] 0.46%

O=c1cccc2n1CC1CC2CN(C(c2ccccc2)c2sc3ncnn3c2O)C1 (centres undefined)
inactive: growth inhibition [1] 4.58% | growth inhibition [2] 3.32% | viability increase [3] -1.49% | viability [4] 93.8% | viability [5] 96.8% | inhibition [6] 1.01% | RAM network inhibition [7] 1.32%

COc1cc(CN2CC3CC(C2)c2cccc(=O)n2C3)cc(OC)c1OC (centres undefined)
inactive: growth inhibition [1] -11.8% | growth inhibition [2] -4.6% | viability increase [3] -2.25% | viability [4] 104% | viability [5] 109% | inhibition [6] 2.42% | RAM network inhibition [7] 0.85%

CN(C)C(=O)Oc1ccc(-c2nnco2)cc1
inactive: growth inhibition [1] 0.38% | growth inhibition [2] -1.25% | viability increase [3] 1.79% | viability [4] 104% | viability [5] 99.7% | inhibition [6] 1.48% | RAM network inhibition [7] 0.73%

COc1ccc(CC2C(=O)NC(=O)N(c3ccccc3)C2=O)c(OC)c1 (centres undefined)
inactive: growth inhibition [1] -13.5% | growth inhibition [2] 0.545% | viability increase [3] -1.2% | viability [4] 89.6% | viability [5] 96.9% | inhibition [6] -0.495% | RAM network inhibition [7] 0.67%

C=Cn1ccnc1P(=S)(c1c(C)nn(-c2ccccc2)c1C)c1nccn1C=C
inactive: growth inhibition [1] 0.15% | growth inhibition [2] 13.2% | viability increase [3] -2.8% | viability [4] 93.8% | viability [5] 90.2% | inhibition [6] 1.75% | RAM network inhibition [7] 5.43%

CC12CN3CC(C)(CN(C1)C3c1cccnc1)C2=O (centres undefined)
inactive: growth inhibition [1] -9.24% | growth inhibition [2] 7.5% | viability increase [3] -0.3% | viability [4] 103% | viability [5] 100% | inhibition [6] 1.14% | RAM network inhibition [7] 9%

CC12CN3CC(C)(CN(C1)C3c1ccco1)C2=O (centres undefined)
inactive: growth inhibition [1] -8.88% | growth inhibition [2] -8.04% | viability increase [3] -0.55% | viability [4] 95.6% | viability [5] 99.6% | inhibition [6] 2.1% | RAM network inhibition [7] 2.07%

CCN(c1ccc(C(O)(C(=O)OC)C(F)(F)F)cc1)S(=O)(=O)c1ccccc1 (centres undefined)
inactive: growth inhibition [1] -4.31% | growth inhibition [2] -3.91% | viability increase [3] 0.9% | viability [4] 99.4% | viability [5] 102% | inhibition [6] -0.62% | RAM network inhibition [7] 4.74%

CCOc1ccc(-n2c(O)c(C=Nc3ccc(N4CCOCC4)cc3)c(=O)[nH]c2=O)cc1
inactive: growth inhibition [1] -8.12% | growth inhibition [2] -10.6% | viability increase [3] -3.19% | viability [4] 97.8% | viability [5] 103% | inhibition [6] 0.445% | RAM network inhibition [7] 5.35%

Clc1cccc(CN2CCCCC2c2cccnc2)c1 (centres undefined)
inactive: growth inhibition [1] -8.37% | growth inhibition [2] -2.08% | viability increase [3] 0.65% | viability [4] 81.9% | viability [5] 85.3% | inhibition [6] 1.16% | RAM network inhibition [7] -0.74%

O=C1CC(N2CC=C(c3ccccc3)CC2)C(=O)N1c1ccc(F)cc1 (centres undefined)
inactive: growth inhibition [1] -7.4% | growth inhibition [2] -4.17% | viability increase [3] 3.41% | viability [4] 98.8% | viability [5] 97.3% | inhibition [6] 0.99% | RAM network inhibition [7] 5.39%

CC(=O)Nc1ccc(OC(=O)N(C)c2ccccc2)cc1
inactive: growth inhibition [1] 1.69% | growth inhibition [2] -3.19% | viability increase [3] 0.24% | viability [4] 105% | viability [5] 100% | inhibition [6] 3.04% | RAM network inhibition [7] 3.59%

CC(=O)c1cccc(NC2=NCC(C)S2)c1 (centres undefined)
inactive: growth inhibition [1] -9.46% | growth inhibition [2] -13.1% | viability increase [3] -0.51% | viability [4] 106% | viability [5] 93.9% | inhibition [6] 2.77% | RAM network inhibition [7] 2.41%

O=C(CN1CCOCC1)c1ccc2cc[nH]c2c1
inactive: growth inhibition [1] -10.7% | growth inhibition [2] -1.26% | viability increase [3] 0.03% | viability [4] 105% | viability [5] 108% | inhibition [6] 0.035% | RAM network inhibition [7] 1.57%

CC12CNCC(C)(CNC1)C2O (centres undefined)
inactive: growth inhibition [1] 7.96% | growth inhibition [2] -2.77% | viability increase [3] -0.15% | viability [4] 97.5% | viability [5] 99.8% | inhibition [6] 1.12% | RAM network inhibition [7] 2.1%

COc1ccccc1N=Cc1c(O)n(C)c(=O)n(C)c1=O
inactive: growth inhibition [1] -6.69% | growth inhibition [2] 1.98% | viability increase [3] 0.23% | viability [4] 87.1% | viability [5] 99.6% | inhibition [6] -0.295% | RAM network inhibition [7] 2.71%

CCOc1ccc(-n2c(CC)nc3ccccc3c2=O)cc1
inactive: growth inhibition [1] -2.47% | growth inhibition [2] -8.86% | viability increase [3] -1.18% | viability [4] 88% | viability [5] 89.8% | inhibition [6] 1.81% | RAM network inhibition [7] 3.89%

CN(C)c1ccc(CN2CC=C(c3ccc(F)cc3)CC2)cc1
inactive: growth inhibition [1] -15.2% | growth inhibition [2] -10.7% | viability increase [3] -2.99% | viability [4] 86.6% | viability [5] 96.5% | inhibition [6] 1.31% | RAM network inhibition [7] 1.92%

O=C1OCCN1P(=O)(c1ccccc1)c1ccccc1
inactive: growth inhibition [1] -6.19% | growth inhibition [2] 2.02% | viability increase [3] -0.69% | viability [4] 98.4% | viability [5] 98% | inhibition [6] 0.445% | RAM network inhibition [7] -1.04%

O=c1c2ccccc2nc(-c2cccs2)n1-c1cnccn1
inactive: growth inhibition [1] -10.5% | growth inhibition [2] -2.03% | viability increase [3] -1.4% | viability [4] 99.7% | viability [5] 96.3% | inhibition [6] 2.33% | RAM network inhibition [7] 2.35%

CC12CN3CC(C)(CN(C1)P3(=O)Oc1ccccc1)C2=O (centres undefined)
inactive: growth inhibition [1] -3.04% | growth inhibition [2] -8.29% | viability increase [3] -0.06% | viability [4] 101% | viability [5] 97.9% | inhibition [6] 2.22% | RAM network inhibition [7] 3.62%

CCOC(=O)C1SC2(C(F)(F)C(F)F)CC1(O)c1c(c(OC)c3occc3c1OC)O2 (centres undefined)
inactive: growth inhibition [1] -4.93% | growth inhibition [2] -26.4% | viability increase [3] -0.89% | viability [4] 98.4% | viability [5] 86.9% | inhibition [6] 1.6% | RAM network inhibition [7] 6.2%

CCOC(=O)c1c(C)n(Cc2ccco2)c2ccc(OC)cc12
inactive: growth inhibition [1] 3.7% | growth inhibition [2] 0.26% | viability increase [3] -4.85% | viability [4] 84.4% | viability [5] 85.8% | inhibition [6] 0.59% | RAM network inhibition [7] 3.6%

CCCCCP(=O)(O)c1ccccc1
inactive: growth inhibition [1] -5.12% | growth inhibition [2] -13.1% | viability increase [3] -1.16% | viability [4] 95.2% | viability [5] 103% | inhibition [6] 0.735% | RAM network inhibition [7] 2.16%

CN(C)C(=O)Oc1ccc(OC(=O)N(C)C)cc1
inactive: growth inhibition [1] 1.07% | growth inhibition [2] -14.3% | viability increase [3] 0.6% | viability [4] 104% | viability [5] 99.5% | inhibition [6] 1.02% | RAM network inhibition [7] -0.32%

Nc1ccccc1C(=O)c1ccccc1
inactive: growth inhibition [1] -0.69% | growth inhibition [2] -1.46% | viability increase [3] -1.42% | viability [4] 90.9% | viability [5] 88.7% | inhibition [6] 0.55% | RAM network inhibition [7] 2.5%

CN1CC=C(c2c[nH]c3ccccc23)CC1
inactive: growth inhibition [1] 0.43% | growth inhibition [2] 10.4% | viability increase [3] -3.51% | viability [4] 92% | viability [5] 92.5% | inhibition [6] -0.185% | RAM network inhibition [7] -1.66%
